Experimental data of several laboratories.
Compare with care: the assays were run in different laboratories.
Target: Mitogen-activated protein kinase kinase kinase 2 (MAP3K2, Homo sapiens, UniProt Q9Y2U5)
One construct used (Q9Y2U5 1-619): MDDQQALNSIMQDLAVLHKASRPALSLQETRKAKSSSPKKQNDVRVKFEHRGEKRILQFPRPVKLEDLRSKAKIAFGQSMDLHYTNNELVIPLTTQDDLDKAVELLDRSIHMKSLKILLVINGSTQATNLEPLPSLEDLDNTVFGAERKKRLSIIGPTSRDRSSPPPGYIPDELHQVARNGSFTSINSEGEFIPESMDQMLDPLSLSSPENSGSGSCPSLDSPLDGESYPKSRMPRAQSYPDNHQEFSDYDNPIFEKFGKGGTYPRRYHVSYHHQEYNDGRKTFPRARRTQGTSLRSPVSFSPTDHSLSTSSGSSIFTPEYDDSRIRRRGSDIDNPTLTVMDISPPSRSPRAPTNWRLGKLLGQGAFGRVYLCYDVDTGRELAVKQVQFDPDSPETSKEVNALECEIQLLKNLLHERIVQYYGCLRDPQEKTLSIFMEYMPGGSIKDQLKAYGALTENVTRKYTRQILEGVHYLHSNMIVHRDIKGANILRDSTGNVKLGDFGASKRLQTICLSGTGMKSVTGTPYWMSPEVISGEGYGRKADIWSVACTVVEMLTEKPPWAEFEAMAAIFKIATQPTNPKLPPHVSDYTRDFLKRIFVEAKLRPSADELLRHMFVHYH

SMILES	assay	conditions	measurement	result
CO[C@@H]1[C@H](N(C)C(=O)c2ccccc2)C[C@H]2O[C@]1(C)n1c3ccccc3c3c4c(c5c6ccccc6n2c5c31)C(=O)NC4	enzyme activity, inhibitor	1 µM	inhibition	94%
COc1ccc2[nH]c3c4[nH]c5ccc(OC)cc5c4c4c(c3c2c1)C(=O)NC4=O	binding, competition with immobilised ligand	1 µM	remaining binding	85%
C1=C/COCc2cc(ccc2OCCN2CCCC2)Nc2nccc(n2)-c2cccc(c2)COC/1	binding	0.1 µM	remaining binding	38%
Cc1cc(O)c(-c2ccc([C@@H](C)CN(C)C)cc2)c2c1[nH]c(=O)c1sccc12	enzyme activity, inhibitor	0.1 µM	inhibition	-1.76%
CCCCC(=O)Nc1ccc(-c2ccc3ncn(CCC)c(=O)c3c2)cn1	binding, competition with immobilised ligand	0.5 µM	remaining binding	100%
CC(C)S(=O)(=O)c1ccc2nccc(Nc3ccc4sc(C5CCCC5)nc4c3)c2c1	enzyme activity, inhibitor	1 µM	activity vs control	103%
COc1ccc2oc(-c3ccc4nc(N)oc4c3)c/c(=N\c3ccccc3NC(=O)CCN)c2c1	binding	1 µM	remaining binding	101%
C#Cc1cc(-c2cc(Nc3nc(N[C@@H](C)c4ccc(F)cn4)ncc3Cl)n[nH]2)ccc1C=O	enzyme activity, inhibitor	0.2 µM	inhibition	55.2%
C=CC(=O)N1CCC([C@@H]2CCNc3c(C(N)=O)c(-c4ccc(Oc5ccccc5)cc4)nn32)CC1	enzyme activity, inhibitor	1 µM	inhibition	39%
CN1CCN(C(=O)c2ccc(NC(=O)Nc3ccc(N(C)c4ccnc(Nc5ccc(CS(C)(=O)=O)cc5)n4)cc3)cc2)CC1	binding, competition with immobilised ligand	1 µM	remaining binding	38%
